Only some compounds are listed: those with a hit (about 2.3% of all), similar ones and a draw of the others.
Fam108B counter: mouse Fam108B serine hydrolase inhibitors, primary screen, counter-screen for RBBP9 inhibitor project, biochemical, fluorescence polarization; recombinant Fam108B, FP-Rh probe fluorescence polarization; inhibition, % at 9.51 µM; hit rate 0.33% among 300,000;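 active means inhibition above the screen mean inhibition plus 3 SD, computed separately per campaign, cut at about 18% in these data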;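 further: inhibitors lower polarization as less probe binds the enzyme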
PME-1 primary: PME-1 inhibitors via competitive probe labeling, primary screen, biochemical, fluorescence polarization, FP-Rh probe, HTS | Protein phosphatase methylesterase 1 (Homo sapiens), Q9Y570 | recombinant PME-1 | inhibition, % at 5.9 µM | hit rate 0.53% among 320,000;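 active means inhibition above the campaign mean of all compounds plus 3 SD, cut at about 26% in these data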;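 further: competitive labeling of PME-1 active site by serine hydrolase directed probe; inhibitors block probe labeling so polarization falls and inhibition rises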
RBBP9 inhibitor: human RBBP9 inhibitors, primary screen, biochemical, fluorescence polarization, FP-Rh probe, HTS. recombinant RBBP9. inhibition, % at 7.94 µM. hit rate 0.2% among 220,000. AID 1515, 2009;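 active means inhibition above the campaign mean of all tested compounds plus 3 SD, cut at about 14% in these data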
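Test system – recombinant human RBBP9 · Input – RBBP9 2.5 µM in dispensing solution, pre-mixing · Medium – Tris buffer pH 8.0, NaCl, Pluronic · Schedule – preincubation 30 min plus labeling 45 min at 25 °C · Measured by – fluorescence polarization · Measure – % inhibition · Controls – DMSO and no-protein wells · Replicates – one well per compound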
GSTO1 counter: inhibitors of recombinant GSTO1, primary screen, counter-screen for RBBP9 inhibitor project, biochemical, fluorescence polarization. inhibition, % at 5.96 µM. hit rate 1.1% among 300,000. activity-based probe fluorescence polarization. AID 1974, 2009;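 active means inhibition above the campaign mean inhibition plus 3 SD, cut at about 35% in these data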
Target sequence (P78417 whole entry, looked up): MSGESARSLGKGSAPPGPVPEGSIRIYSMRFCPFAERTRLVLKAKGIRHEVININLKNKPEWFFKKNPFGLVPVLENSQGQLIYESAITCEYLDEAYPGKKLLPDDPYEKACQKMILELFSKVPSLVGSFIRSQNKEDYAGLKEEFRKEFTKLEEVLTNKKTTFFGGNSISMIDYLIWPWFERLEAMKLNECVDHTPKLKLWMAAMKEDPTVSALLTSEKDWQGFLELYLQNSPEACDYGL
PAD4 FP inh: human PAD4 inhibitors, primary screen, biochemical, fluorescence polarization, 1536-well format; AID 485272, 2010; inhibition, % at 6.36 µM; hit rate 0.41% among 330,000; recombinant PAD4, RCA probe fluorescence polarization; Protein-arginine deiminase type-4 (Homo sapiens), Q9UM07;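 active means percent inhibition above a cutoff equal to the mean of all tested compounds plus 3 SD, cut at about 15% in these data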
PRMT1 inh: PRMT1 methyltransferase inhibitors, primary screen, biochemical, fluorescence polarization; hit rate 1.3% among 370,000; recombinant PRMT1, activity-based probe fluorescence polarization; Protein arginine N-methyltransferase 1 (Homo sapiens), Q99873; inhibition, % at 2.79 µM; AID 652257, 2013;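 active means inhibition above about 21% made by adding two undisclosed values, limit read from the data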
Target sequence (Q99873 whole entry, looked up): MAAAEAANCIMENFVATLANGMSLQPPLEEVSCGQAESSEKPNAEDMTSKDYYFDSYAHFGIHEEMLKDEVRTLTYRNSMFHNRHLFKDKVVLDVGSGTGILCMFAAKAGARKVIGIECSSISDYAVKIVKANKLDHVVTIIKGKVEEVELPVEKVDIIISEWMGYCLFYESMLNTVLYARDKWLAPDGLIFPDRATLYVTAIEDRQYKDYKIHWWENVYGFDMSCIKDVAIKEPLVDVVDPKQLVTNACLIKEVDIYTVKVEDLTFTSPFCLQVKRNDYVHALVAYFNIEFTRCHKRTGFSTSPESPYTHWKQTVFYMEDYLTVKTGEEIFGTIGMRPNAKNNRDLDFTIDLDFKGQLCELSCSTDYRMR
PAD4 confirm: human PAD4 inhibitors, confirmation, biochemical, fluorescence polarization. shares compounds with PAD4 FP inh. recombinant PAD4, RCA probe fluorescence polarization. inhibition, % at 6.36 µM. hit rate 28% among 1,200;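 active means mean inhibition across replicates above the hit cutoff set by the earlier primary screen, cut at about 15% in these data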;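 further: inhibitors block active-site labeling by the probe so polarization falls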
Hits are given with their value; . = inactive; / = not tested or not shown.

SMILES	Fam108B counter	PME-1 primary	RBBP9 inhibitor	GSTO1 counter	PAD4 FP inh	PRMT1 inh	PAD4 confirm
COc1ccc(C(=O)N/N=C(\C)c2ccc(NC(=O)Cc3ccccc3)cc2)c(OC)c1	.	.	/	.	.	.	/
Cc1c(C(=O)N2CCCCC2)c(S(=O)(=O)N2CCN(c3ccc(Cl)cc3)CC2)c(C)n1C	.	.	/	.	68	.	.
O=c1oc2ccc(NS(=O)(=O)c3cccc4cccnc34)cc2s1	.	.	/	.	36	77	23
O=C(NC1CCCC1)C1CSCCS(=O)(=O)N1Cc1ccc(F)cc1 (stereo not drawn)	/	/	/	/	/	.	/
Clc1cccc(-c2ccc(C=Nc3ccc(N4CCOCC4)cc3)o2)c1	.	.	.	.	18.6	.	.
COc1cc2cc(C(=O)N/N=C/c3ccc(F)cc3)[nH]c2cc1OC	.	.	/	.	.	.	/
O=C1C2CCCCN2C(=O)N1CCCN1CCN(c2ccc(F)cc2)CC1 (stereo not drawn)	.	.	/	.	.	/	/
O=C(Cc1ccc(F)cc1)N/N=C/c1ccc(-c2ccc(Cl)c(C(=O)O)c2)o1	.	.	.	.	.	.	/
C=CCN(C(=O)c1csnn1)C(C(=O)NCc1ccc(F)cc1)c1ccc(F)cc1 (stereo not drawn)	.	.	/	.	15.1	.	.
CCOC(=O)/C(C#N)=C/C=C1\C=Cc2ccccc2N1CC	.	.	.	.	87	.	19
COc1ccc(C2=NN(c3ccccc3)C(=O)/C2=C\c2ccc(O)c(OC)c2)cc1	.	.	.	54	67	.	.
C=CCn1c(SCC(=O)N2CCCC2=O)nc2sc(CC)cc2c1=O	/	37	/	/	33	.	.
O=[N+]([O-])c1c(Nc2ccccn2)cc(Cl)c2nonc12	.	.	.	.	49	.	.
N#Cc1cccc(NS(=O)(=O)c2ccccc2Cl)c1	/	.	/	/	22	.	.
CCC(C)(C)n1nnnc1C(c1cccc(C#N)c1)N1CCN(c2cc(C)ccc2C)CC1 (stereo not drawn)	.	.	/	.	.	.	/
CCn1c(=NC(=O)CSC(C)=O)sc2cc(F)ccc21	.	.	.	.	15.8	.	.
Cc1ccc(C)c(-c2cc(C(=O)Nc3cccnc3)c3ccccc3n2)c1	.	.	/	.	.	.	/
CN(CC(=O)Nc1ccccc1Br)c1ncnc2sccc12	.	.	.	.	.	.	/
Cc1ccc(CS(=O)(=O)c2ncc(Cl)c(C(=O)Nc3nnc(C(C)C)s3)n2)cc1	.	.	/	.	94.7	.	.
CCOC(=O)c1c(-c2ccc(-c3ccccc3)cc2)csc1NC(=O)C1C2CCC(O2)C1C(=O)O (stereo not drawn)	.	.	.	.	.	.	/
c1ccc(-c2nnc3sc(-c4ccncc4)nn23)cc1	.	.	.	.	.	.	/
Oc1ccccc1C=NNC(=S)Nc1ccc(F)cc1	/	/	/	/	/	.	/
CCCCn1c(N)c(N(CCC(C)C)C(=O)c2[nH]c(C)c(C(=O)OCC)c2C)c(=O)[nH]c1=O	.	.	/	.	.	.	/
COc1cc(NC2c3ccccc3C(=O)N2Cc2ccccc2Cl)cc(OC)c1 (stereo not drawn)	.	.	.	.	58	.	16
O=P(COCCOCCOCP(=O)(c1ccccc1)c1ccccc1)(c1ccccc1)c1ccccc1	.	.	.	.	.	.	/
SMILES	Fam108B counter	PME-1 primary	RBBP9 inhibitor	GSTO1 counter	PAD4 FP inh	PRMT1 inh	PAD4 confirm
S=C1NC(c2ccccc2)N2C(=S)NC(c3ccccc3)N12 (stereo not drawn)	.	.	.	.	.	.	/
Oc1cc(NCCN2CCOCC2)cc2cccnc12	/	/	/	/	31	21	.
COc1ccc(-c2noc3c2-c2nc(-c4ccc(Br)cc4)sc2CC3)cc1	.	.	/	.	102	.	.
CC1=NN(c2ccc(Cl)c(C(=O)O)c2)C(=O)C1	.	.	.	72.2	35.9	.	.
O=C(CSCc1ccccc1Cl)NCCSc1ccccn1	.	.	.	.	15.9	.	.
CC(CCc1ccccc1)NC(=O)CNC(=O)COc1ccccc1 (stereo not drawn)	.	.	.	.	30	.	.
CCc1cccc(NS(=O)(=O)c2ccc3c(c2)CCC(=O)N3)c1	.	.	.	.	16.3	.	.
CN=c1scc(-c2ccccc2F)n1/N=C/c1ccc[nH]1	.	.	.	.	.	.	/
C=CCn1c(SCC(=O)O)nc2sc(CC)cc2c1=O	.	.	.	.	.	.	/
C=CCOc1nc2c(c(=O)n(C)c(=O)n2C)n1Cc1ccccc1Cl	.	.	.	.	.	.	/
COc1ccc(OCCCC(=O)N2CCN(S(=O)(=O)c3cccc(F)c3)CC2)cc1	.	.	/	.	33	.	.
COC(=O)c1ccc(C)c(NC(=O)c2ccc(Cl)c([N+](=O)[O-])c2)c1	.	.	.	.	.	.	/
CCOc1ccc(N=C/C=C/c2ccccc2)c(O)c1	.	58	.	54	26	.	.
CCOc1cc(C(=O)NC(C)C2CC3CCC2C3)cc(OCC)c1OCC (stereo not drawn)	.	.	/	.	.	.	/
COc1ccc(C)cc1S(=O)(=O)N1CCN(C)CC1c1ccccc1 (stereo not drawn)	/	.	/	/	.	.	/
NC(=Nc1ccc(N)cc1)C(N)=Nc1ccc(N)cc1	.	.	.	.	46	.	.
Cc1ccc(C2=NN=C(NC(=O)CSc3nnc4c5ccccc5n(C)c4n3)SC2)cc1	.	.	.	.	23	/	37
CC12C=CC(=O)C=C1C(F)CC1C3CCC(O)(C(=O)CO)C3(C)CC(O)C12F (stereo not drawn)	/	/	/	/	/	.	/
COc1cccc2cc(C(=O)NCCc3ccccc3)oc12	.	.	/	.	17	.	.
COC(=O)CCCC1=CC2=CC(=O)C(C)(OC(=O)c3cccs3)C(=O)C2=CN1CCCCO (stereo not drawn)	.	.	/	.	.	.	/
O=C(NN=Cc1ccccc1Cl)c1ccccc1	/	/	/	/	/	.	/
Cc1ccc(CNC(=O)C2CC(c3ccc(C(F)(F)F)cc3)=NO2)o1 (stereo not drawn)	.	.	/	.	.	.	/
COc1ccc(C2=NNC(=Nc3cc(S(=O)(=O)N(C)C)ccc3C)SC2)c(OC)c1	.	.	.	.	18	.	.

Bioassay records (PubChem BioAssay)
